The values below come from ChEMBL document CHEMBL1158140, “Abietane diterpenoids from Salvia pachyphylla and S. clevelandii with cytotoxic activity against human cancer cell lines” (2006).

Common to all, as to format: functional
The subject of one assay is WiDr. The assay is described as follows: Cytotoxicity against human WiDr cells after 48 hrs by SRB assay. In a few lines: (§1)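 RPMI 1640 with 5% heat-inactivated FCS and 2 mM L-glutamine, 37 °C, 5% CO2. Seeded per well at 6000 (SW1573, HBL-100), 7000 (A2780), 12 000 (WiDr) or 15 000 (T-47D). Triplicate, 1-100 µM from day 1 for 48 h; DMSO 0.25% v/v control. TCA-fixed, SRB OD 490 nm. Percentage growth from T0, T and control ODs gives GI50, mean ± SD of 3-5 experiments.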

The subject of the next assay is T47D. Kind of assay: Cytotoxicity against human T47D cells after 48 hrs by SRB assay. In a few lines: as §1
In another assay the test system is SW1573. Kind of assay: Cytotoxicity against human SW1573 cells after 48 hrs by SRB assay. The conditions noted are these: SW1573, 48 h. In a few lines: as §1
In another assay the test system is HBL-100. The assay is described as follows: Cytotoxicity against human HBL100 cells after 48 hrs by SRB assay. Conditions: HBL-100, 48 h. The method, boiled down:
as §1

The test system of a further assay is A2780. The assay is described as follows: Cytotoxicity against human A2780 cells after 48 hrs by SRB assay. The conditions noted are these: A2780, 48 h. In a few lines: as §1

On to `CC(C)C1=C[C@]2(O)CC[C@H]3C(C)(C)CCC[C@]3(C)C2=CC1=O`, for which the GI50 in the assay with WiDr was 83 µM; in the assay with T47D it was 82 µM; in the assay with SW1573 it was 29 µM; in the assay with HBL-100 it was 26 µM; with A2780, 19 µM.

Consider `CC(CO)c1cc2c(c(O)c1O)[C@@]13CCCC(C)(C)[C@@H]1C[C@@H]2OC3=O` (stereo not given in full), for which the GI50 amounted to 28 µM in the assay with WiDr; 35 µM in the assay with T47D; 9 µM in the assay with SW1573; 3.6 µM in the assay on HBL-100; 3.6 µM in the assay on A2780.

For the compound `CC(C)c1cc2c(c(O)c1O)[C@@]13CCCC(C)(C)[C@@H]1C[C@@H]2OC3`, the GI50 turned out to be 32 µM in the assay with WiDr; 32 µM in the assay with T47D; 22 µM in the assay on SW1573; 4.6 µM in the assay with HBL-100; 5.4 µM in the assay with A2780.

With `COc1cc2c(cc1C(C)C)C(=O)C=C1C(C)(C)CCC[C@@]12C`, the concentration for 50% growth inhibition (GI50) with WiDr came to 29 µM; in the assay on T47D, 33 µM; in the assay on SW1573, 18 µM; in the assay with HBL-100, 16 µM; with A2780, 16 µM.

In the case of `CC(C)c1cc2c(c(O)c1O)[C@@]13CCCC(C)(C)[C@@H]1C[C@@H]2OC3=O` [CARNOSOL], the GI50 turned out to be 26 µM in the assay with WiDr; 24 µM in the assay with T47D; 10 µM with SW1573; 3.9 µM in the assay on HBL-100; 3.6 µM with A2780.

Take `CC(C)c1cc2c(c(O)c1O)[C@@]13CCCC(C)(C)[C@@H]1[C@@H](O)[C@@H]2OC3=O` [ISOROSMANOL]: the GI50 with WiDr is more than 100 µM; with T47D, more than 100 µM; in the assay on SW1573, 23 µM; in the assay on HBL-100 it was 17 µM; in the assay on A2780, 19 µM.

As for `CC(C)C1=C[C@@]23CC[C@H]4C(C)(C)CCC[C@]4(CO2)C3=C(O)C1=O` [PACHYPHYLLONE], the GI50 turned out to be 36 µM with WiDr; 32 µM with T47D; 23 µM in the assay with SW1573; 22 µM with HBL-100; 14 µM with A2780.

On to `CC(C)c1cc(C=O)c2c(c1O)OC(=O)[C@@]21CCCC(C)(C)[C@@H]1C=O` [ROSMADIAL], for which the GI50 in the assay on WiDr amounted to 59 µM; in the assay with T47D it was 48 µM; in the assay with SW1573 it was 32 µM; with HBL-100 it was 26 µM; in the assay on A2780, 36 µM.
